These results are taken from ChEMBL document CHEMBL1156656, “HIV-1 ribonuclease H inhibitory phenolic glycosides from Eugenia hyemalis” (J Nat Prod, 2008).

The nature of assay [1]: Inhibition of HIV1 RNase H by FRET assay. Set-up: species or system Human immunodeficiency virus 1. In outline:
(§1)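 RNase H enzymes (HIV-1, HIV-2, human) assayed by high-throughput fluorescence resonance energy transfer (FRET) cleavage assay; extracts run in presence of 1% bovine serum albumin.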

Assay [2] is described as follows: Inhibition of HIV2 RNase H by FRET assay. The arrangement: species or system Human immunodeficiency virus 2. A digest of the protocol: as §1
In assay [3] the test system is Escherichia coli. Put plainly: Inhibition of Escherichia coli RNase H by FRET assay.
The nature of assay [4]: Inhibition of human RNase H by FRET assay. In outline: as §1
Assay [5] relates to Human immunodeficiency virus. Put plainly: Antiviral activity against HIV-RF in human CEM-SS cells assessed as cytopathogenicity at 20 ug/ml. Type of assay: functional, organism-based. A digest of the protocol:
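Human CEM-SS T cells infected with HIV-1 strain RF; XTT-based cell viability read-out of protection from viral cytopathic effect; highest dose tested 20 μg/mL.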

Calls of active or inactive are those of the source. The calls are words filed in the database; no cut-off is given here. Some results are limits rather than exact numbers.

Regarding `O=C(O[C@H]1[C@H](O)[C@@H](O)[C@H](Oc2ccc(O)cc2)O[C@@H]1CO)c1cc(O)c(O)c(O)c1`, the IC50 in assay [1], in assay [2] and in assay [4] was over 23.5 µM throughout. Also, the result in assay [3] and in assay [5] was inactive.
With `O=C(OC[C@H]1O[C@@H](OC(=O)c2cc(O)c(O)c(O)c2)[C@H](OC(=O)c2cc(O)c(O)c(O)c2)[C@@H](O)[C@@H]1O)c1cc(O)c(O)c(O)c1`, the half-inhibitory concentration (IC50) in assay [1] was found to be 10.2 µM; in assay [2], 0.28 µM; in assay [4], 0.55 µM. In addition, the result in assay [3] was inactive.
The like results for `O=C(OC[C@H]1O[C@@H](Oc2ccc(O)cc2)[C@H](OC(=O)c2cc(O)c(O)c(O)c2)[C@@H](OC(=O)c2cc(O)c(O)c(O)c2)[C@@H]1O)c1cc(O)c(O)c(O)c1` [HYEMALOSIDE A] were, in that order, 1.46 µM, 0.58 µM, 0.18 µM and “inactive”.
In the case of `C[C@H]1O[C@H](Oc2c(-c3ccc(O)cc3)oc3cc(O)cc(O)c3c2=O)[C@@H](OC(=O)c2cc(O)c(O)c(O)c2)[C@@H](O)[C@H]1O`, the 50% inhibitory concentration (IC50) was over 17.1 µM in assay [1], 3.38 µM in assay [2] and 3.03 µM in assay [4]. The outcome in assay [3] was inactive.
On the same counts, the results for `O=C(OC[C@H]1O[C@@H](Oc2ccc(O)cc2)[C@H](OC(=O)c2cc(O)c(O)c(O)c2)[C@@H](O)[C@@H]1O)c1cc(O)c(O)c(O)c1` are 5.05 µM, 0.28 µM, 0.55 µM and “inactive”.
On the same counts, the results for `O=C(O[C@H]1[C@H](Oc2ccc(O)cc2)O[C@H](CO)[C@@H](O)[C@@H]1O)c1cc(O)c(O)c(O)c1` are over 23.5 µM, over 23.5 µM, over 23.5 µM and “inactive”.
The like results for `O=C(OC[C@H]1O[C@@H](Oc2c(-c3ccc(O)cc3)oc3cc(O)cc(O)c3c2=O)[C@H](O)[C@@H](O)[C@@H]1O)c1cc(O)c(O)c(O)c1` were, in that order, over 16.6 µM, 5.19 µM, 9.5 µM and “inactive”.
`C[C@@H]1O[C@@H](Oc2c(-c3ccc(O)c(O)c3)oc3cc(O)cc(O)c3c2=O)[C@H](O)[C@H](O)[C@H]1O` [QUERCITRIN]: the figures for the 50% inhibitory concentration (IC50) in assay [1], in assay [2] and in assay [4] were over 22.3 µM, 21.3 µM and 12.5 µM, respectively. The outcome in assay [3] was inactive.
On to `C[C@H]1O[C@H](Oc2c(-c3ccc(O)cc3)oc3cc(O)cc(O)c3c2=O)[C@@H](O)[C@@H](OC(=O)c2cc(O)c(O)c(O)c2)[C@H]1O`, for which the IC50 is over 17.1 µM in assay [1], 9.12 µM in assay [2] and 7.25 µM in assay [4]. Besides, in assay [3], the outcome was inactive.
Turning to `O=C(O[C@@H]1[C@@H](OC(=O)c2cc(O)c(O)c(O)c2)[C@H](Oc2ccc(O)cc2)O[C@@H]2COC(=O)c3cc(O)c(O)c(O)c3-c3c(cc(O)c(O)c3O)C(=O)O[C@@H]12)c1cc(O)c(O)c(O)c1` [HYEMALOSIDE C], the IC50 is 1.19 µM in assay [1], 0.84 µM in assay [2] and 0.07 µM in assay [4]. Besides, the outcome in assay [3] was inactive.
Consider `O=C(OC[C@H]1O[C@@H](Oc2ccc(O)cc2)[C@H](OC(=O)c2cc(O)c(O)c(O)c2)[C@@H](O)[C@@H]1OC(=O)c1cc(O)c(O)c(O)c1)c1cc(O)c(O)c(O)c1`, for which the IC50 in assay [1] came to 0.68 µM; in assay [2], 0.1 µM; in assay [4], 0.04 µM. In assay [3], the result was inactive.
The like results for `O=C(OC[C@H]1O[C@@H](Oc2ccc(O)cc2)[C@H](OC(=O)c2cc(O)c(O)c(O)c2)[C@@H](O)[C@@H]1O)c1ccc(O)cc1` [HYEMALOSIDE B] were, in that order, over 18.3 µM, 3.32 µM, 2.44 µM and “inactive”.
